Data set [1] relates to Rattus norvegicus. Description: Distribution of radioactivity in blood of Fischer 344 female rat after 30 min of intravenous administration. Format: ADME, organism-based. To be noted: in vivo, 0.5 h.
Data set [2] has as its system Rattus norvegicus. Description: Distribution of radioactivity in lungs of Fischer 344 female rat after 60 min of intravenous administration. Format: ADME, organism-based, Lung. To be noted: in vivo, 1 h. A digest of the protocol: (§1)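 Female Fischer 344 rats, 10-12 weeks, 170-200 g, fed ad libitum. The labelled fatty acid was given in 6% bovine serum albumin via a lateral tail vein under ether anaesthesia. Rats were killed by CO2 anaesthesia and cervical fracture; organs were excised, rinsed, blotted, weighed and counted by Ge(Li) analyzer. Results are mean percent injected dose/g with range.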

In data set [3] the test system is Rattus norvegicus. Put plainly: Distribution of radioactivity in heart of Fischer 344 female rat after 60 min of intravenous administration. Type of data set: ADME, organism-based. To be noted: in vivo, 1 h.
Data set [4] concerns Rattus norvegicus. Put plainly: Distribution of radioactivity in blood of Fischer 344 female rat after 5 min of intravenous administration. Format: ADME, organism-based. To be noted: in vivo. A digest of the protocol: (§2)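 In female Fischer 344 rats, each animal received about 2.5 µCi of the 123mTe-labelled fatty acid (sp act. ~16 mCi/mmol) in 6% bovine serum albumin through a lateral tail vein. Four rats were used per time point. Excised organs were rinsed, blotted, weighed and counted on a Ge(Li) analyzer. Results are mean (range) % injected dose per gram.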

In data set [5] the test system is Rattus norvegicus. Description: Distribution of radioactivity in kidneys of Fischer 344 female rat after 5 min of intravenous administration. Format: ADME, organism-based, Kidney. Conditions: in vivo. A digest of the protocol:
as §2

In data set [6] the test system is Rattus norvegicus. Put plainly: Distribution of radioactivity in heart of Fischer 344 female rat after 5 min of intravenous administration. Type of data set: ADME, organism-based. Conditions: in vivo. A digest of the protocol:
as §2

In data set [7] the test system is Rattus norvegicus. Description: Distribution of radioactivity in lungs of Fischer 344 female rat after 30 min of intravenous administration. Type of data set: ADME, organism-based, Lung. Conditions: in vivo, 0.5 h. An outline of the steps: as §1
Data set [8] concerns Rattus norvegicus. Put plainly: Distribution of radioactivity in liver of Fischer 344 female rat after 60 min of intravenous administration. Type of data set: ADME, organism-based. To be noted: in vivo, 1 h. An outline of the steps:
as §1

Data set [9] has as its system Rattus norvegicus. Put plainly: Distribution of radioactivity in liver of Fischer 344 female rat after 30 min of intravenous administration. Conditions: in vivo, 0.5 h. Type of data set: ADME, organism-based. A digest of the protocol:
as §1

Data set [10] deals with Rattus norvegicus. Description: Distribution of radioactivity in kidneys of Fischer 344 female rat after 30 min of intravenous administration. Format: ADME, organism-based, Kidney. To be noted: in vivo, 0.5 h.
In data set [11] the test system is Rattus norvegicus. Description: Distribution of radioactivity in blood of Fischer 344 female rat after 60 min of intravenous administration. Type of data set: ADME, organism-based. Conditions: in vivo, 1 h.
The test system of data set [12] is Rattus norvegicus. Put plainly: Distribution of radioactivity in heart of Fischer 344 female rat after 30 min of intravenous administration. Type of data set: ADME, organism-based. To be noted: in vivo, 0.5 h.
Data set [13] relates to Rattus norvegicus. Description: Distribution of radioactivity in liver of Fischer 344 female rat after 5 min of intravenous administration. Type of data set: ADME, organism-based. Conditions: in vivo. A digest of the protocol: (§3)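 Tracer was the 123mTe-labelled fatty acid, about 2.5 μCi per rat (sp act. ~16 mCi/mmol), given in 6% bovine serum albumin into a lateral tail vein. Female Fischer 344 rats, 10-12 weeks, 170-200 g, four per time point. Excised organs were rinsed, blotted and weighed, then counted by Ge(Li) analyzer, with mean percent injected dose/g and range reported.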

The test system of data set [14] is Rattus norvegicus. Put plainly: Distribution of radioactivity in kidneys of Fischer 344 female rat after 60 min of intravenous administration. Conditions: in vivo, 1 h. Format: ADME, organism-based, Kidney.
In data set [15] the test system is Rattus norvegicus. Description: Distribution of radioactivity in lungs of Fischer 344 female rat after 5 min of intravenous administration. Format: ADME, organism-based, Lung. Conditions: in vivo. An outline of the steps: as §3

As for `O=C(O)CCCCCCCC[123Te]CCCCCCCCI`, the Distribution of radioactivity in the data set on Rattus norvegicus [1] is recorded as 0.36 dose g-1; in the data set on Rattus norvegicus [2], 0.56 dose g-1; with Rattus norvegicus [3], 1.58 dose g-1; in the data set with Rattus norvegicus [4], 0.13 dose g-1; in the data set with Rattus norvegicus [5], 1.17 dose g-1; with Rattus norvegicus [6] it was 1.38 dose g-1. The Distribution of radioactivity in the data set on Rattus norvegicus [7] was found to be 0.62 dose g-1; in the data set on Rattus norvegicus [8], 1.65 dose g-1; in the data set with Rattus norvegicus [9], 2.11 dose g-1; in the data set on Rattus norvegicus [10], 1.05 dose g-1; with Rattus norvegicus [11], 0.25 dose g-1; in the data set on Rattus norvegicus [12], 2.24 dose g-1. Further, the Distribution of radioactivity in the data set on Rattus norvegicus [13] was 3.33 dose g-1; with Rattus norvegicus [14], 0.99 dose g-1; in the data set on Rattus norvegicus [15], 0.67 dose g-1.
